Screening results as filed in PubChem BioAssay.
LMPTP block: LMPTP (human) inhibition; inhibition, % at 20 µM; recombinant LMPTP-A, OMFP fluorogenic substrate, fluorescence intensity; hit rate 0.22% among 360,000; P24666; AID 651560;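 active = compounds that cut the enzyme signal by at least half of the control window in the single-dose screen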;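 note: plate controls were DMSO wells with enzyme plus substrate for no effect and substrate without enzyme for full effect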
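Test system – LMPTP-A phosphatase enzyme · Quantity – 0.625 nM LMPTP-A final · Reagent – OMFP substrate, 400 µM final · Dosing – one test concentration per compound, 20 µM, with 3% DMSO overall · Timing – 50 min enzyme reaction at room temperature, protected from light · Detection – fluorescence intensity · Controls – substrate-only low control, DMSO enzyme-plus-substrate high control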
Scp1 inh: blocks human Scp-1 phosphatase activity | Q9GZU7 | Recombinant Scp1, phosphopeptide, malachite green phosphate absorbance | inhibition, % at 20 µM | hit rate 0.88% among 340,000 | AID 493091;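 active = inhibition above about 50% at 20 µM, limit read from the data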;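 note: plate controls were DMSO wells with enzyme for no effect and wells lacking enzyme for full effect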
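Test system: SCP-1 phosphatase catalytic domain, residues 76-261 | Compound dosing: One concentration, 20 µM, with 1.0% DMSO | Schedule: 45 min room-temperature reaction, 5 min colour, 30 min stabiliser | Detection: Absorbance at 630 nm | Read-out basis: % inhibition of SCP-1 phosphate liberation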
rCAG binder: binds r(CAG) RNA repeats; r(CAG) RNA repeat, TO-PRO-1 dye displacement fluorescence; inhibition, % at 3 µM; hit rate 1.3% among 370,000; AID 651821;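 active = inhibition above the plate cutoff, the mean of all test compounds on that plate plus 3 SD, cut at about 35% in these data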;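 note: 0% = DMSO alone and 100% = 100 µM mitoxantrone as full dye displacement; higher means more dye released from RNA so lower well fluorescence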
STEP block: blocks human striatal-enriched tyrosine phosphatase; P54829; hit rate 0.25% among 360,000; recombinant STEP, OMFP fluorogenic substrate, fluorescence; inhibition, % at 20 µM; AID 588621;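 active = inhibition at 20 µM, scaled per plate between control wells, above about 37%, limit read from the data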;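 note: 0% = DMSO with enzyme and substrate and 100% = substrate only without enzyme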
Target sequence (P54829 whole entry, looked up): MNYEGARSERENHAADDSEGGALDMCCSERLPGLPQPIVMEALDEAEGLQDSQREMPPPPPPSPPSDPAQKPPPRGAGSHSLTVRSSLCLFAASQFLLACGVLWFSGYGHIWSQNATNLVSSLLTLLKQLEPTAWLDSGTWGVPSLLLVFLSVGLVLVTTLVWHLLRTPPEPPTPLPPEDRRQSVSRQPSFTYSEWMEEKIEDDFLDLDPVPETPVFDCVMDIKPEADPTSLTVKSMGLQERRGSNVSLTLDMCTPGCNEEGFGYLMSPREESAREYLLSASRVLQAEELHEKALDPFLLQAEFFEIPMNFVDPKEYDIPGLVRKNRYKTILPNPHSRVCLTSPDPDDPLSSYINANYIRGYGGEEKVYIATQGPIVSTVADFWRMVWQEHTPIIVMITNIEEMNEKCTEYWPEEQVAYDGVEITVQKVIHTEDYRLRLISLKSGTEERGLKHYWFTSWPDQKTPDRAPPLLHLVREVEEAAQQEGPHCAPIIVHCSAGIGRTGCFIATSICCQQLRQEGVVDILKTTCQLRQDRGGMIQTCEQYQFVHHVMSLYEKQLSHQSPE
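Assay system: isolated STEP enzyme / Timing: 20 min at room temperature, dark / Doses: 20 µM, 1% DMSO / Technique: fluorescence intensity, excitation 480 nm, emission 540 nm / Reagent: fluorogenic phosphatase substrate OMFP at 25 µM final / Measure: percent inhibition scaled to no-enzyme and uninhibited-enzyme controls, plate-pattern corrected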
NadD inh: NadD (S. aureus) enzyme inhibition; inhibition, % at 20 µM; hit rate 0.78% among 360,000; AID 602399; purified NadD enzyme, colorimetric absorbance read-out; in the data active = inhibition above about 26%
rCAG bind conf: r(CAG) RNA repeat binding, confirmation | hit rate 70% among 4,300 | TO-PRO-1 dye displacement fluorescence | shares compounds with rCAG binder | inhibition, % at 3 µM | AID 652065;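 active = inhibition above a per-plate cutoff, the mean inhibition of sample wells plus 3 SD, cut at about 35% in these data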;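 note: loss of TO-PRO-1 fluorescence as compound displaces dye from 1x1 AA loop RNA; 0% = DMSO only wells and 100% = 100 µM mitoxantrone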
DNA CAG counter: counter-screen for rCAG RNA binders: DNA CAG dye complex inhibitors; inhibition, % at 3 µM; shares compounds with rCAG binder; AID 652068; hit rate 94% among 4,300; d(CAG) DNA oligo TO-PRO-1 dye displacement, fluorescence;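 active = inhibition above its plate's cutoff, the mean test-well inhibition plus 3 SD, cut at about 4.8% in these data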;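 note: 0% = DNA dye mix with DMSO and 100% = 100 µM mitoxantrone; hits displace the dye from DNA and so lower well fluorescence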
* hit, by the source's call; . = no result shown; ! = not confirmed by another sample. Most compounds without a hit are left out; they make up all but 2.6% or so of the library.

SMILES	LMPTP block	Scp1 inh	rCAG binder	STEP block	NadD inh	rCAG bind conf	DNA CAG counter
O=C1NC(=O)N(c2ccc(F)cc2)C(=O)/C1=C/c1ccc(N2CCOCC2)cc1	-1	-11	2	13	0	.	.
Oc1ccccc1/C=N/NP(=S)(c1ccccc1)c1ccccc1	1	-4	6	-3	-7	.	.
Cc1cccc(OCCn2cccc2/C=C2/C(=O)NC(=O)N(Cc3ccco3)C2=O)c1	4	10	35*	2	3	11	7.7*
CCN1C(=O)NC(=O)/C(=C/c2cc(C)n(-c3sc(C)c(C)c3C#N)c2C)C1=O	0	-3	5	-2	9	.	.
O=C(NCCN1CCC2(CC1)C(=O)NCN2c1ccccc1)C(c1ccccc1)c1ccccc1	.	.	1	.	.	.	.
O=C(N/N=C/c1c(O)n(Cc2ccc(F)cc2)c(=O)[nH]c1=O)c1ccccc1O	-1	-14	85*	8	6	67*	26*
O=C1NC(=O)N(Cc2ccco2)C(=O)/C1=C\c1cccn1CCOc1ccc(Cl)cc1	3	-3	35*	-2	17	11	7.6*
N#Cc1ccc2nc(-c3ccc(CN4CCC(n5c(=O)[nH]c6cc(Cl)ccc65)CC4)cc3)c(-c3ccccc3)nc2c1	.	.	14	.	.	.	.
CCCCn1c(=O)c(C(=O)Nc2ccccc2C)c(O)c2ccccc21	1	-10	.	2	-6	.	.
COc1ccc(/C=C2/C(=O)N(Cc3ccco3)C(=O)N(C(C)C)C2=O)cc1	3	-10	60*	-3	34*	77*	41*
CCCCn1c(NS(=O)(=O)c2ccc(C)cc2)c(C(=O)OCC)c2nc3ccccc3nc21	4	-5	36*	-1	23	18	5.8*
CN1C(=O)/C(=C/c2cccn2-c2ccc3ccccc3c2)C(=O)NC1=S	6	-4	63*	6	44*	22	16*
O=C(Nc1ccccc1)N1Cc2cc(Br)ccc2-n2nncc2C1	.	.	1	.	.	.	.
CCOC(=O)CNC(=O)N1Cc2cc(Br)ccc2-n2nncc2C1	.	.	2	.	.	.	.
COc1ccc(Cn2c(O)c(/C=N/NC(=O)c3ccccc3O)c(=O)[nH]c2=O)cc1	2	-7	91*	0	4	76*	37*
COc1ccc(/C=C2/C(=O)NC(=O)N(c3ccccc3)C2=O)cc1CN1C(=O)c2ccccc2C1=O	-2	-4	.	0	-1	.	.
O=C1NC(=O)N(c2cccc(Cl)c2)C(=O)/C1=C\c1ccc(Sc2nc3ccccc3[nH]2)o1	8	9	72*	-3	65*	50*	22*
O=C(N/N=C/c1c(O)n(CCc2ccccc2)c(=O)[nH]c1=O)c1ccccc1O	0	-9	87*	-1	2	65*	25*
Cc1ccc(S(=O)(=O)NP(=O)(Oc2ccccc2)Oc2ccccc2)cc1	-2	-3	40*	-7	5	36*	9.7*
Clc1ccc([C@H]2CC3CCC2N3)cn1 (stereo not given in full)	.	.	0	.	.	.	.
Cc1ccc(/C=C2\C(=O)NC(=S)N(c3ccc(F)cc3)C2=O)o1	0	29	26	0	6	.	.
CC(C)C(CN1CCC(C)(c2cccc(O)c2)[C@@H](C)C1)NC(=O)C1Cc2ccc(O)cc2CN1 (stereo not given in full)	.	.	2	.	.	.	.
CCOC(=O)c1[nH]c2ccc(OC)cc2c1C(SCC(=O)O)c1ccc(C(F)(F)F)cc1 (stereo not given)	2	-22	56*	-4	-2	51*	14*
Cc1ccccc1CCC[C@H](CC1CCCCC1)CN(C)C(=O)Oc1ccccc1	.	.	4	.	.	.	.
CC(C)(C#CC(=O)O)OOC(c1ccccc1)(c1ccccc1)c1ccccc1	1	-21	53*	0	-2	57*	20*
SMILES	LMPTP block	Scp1 inh	rCAG binder	STEP block	NadD inh	rCAG bind conf	DNA CAG counter
O=C(CN1C(=O)[C@@H](Cc2ccccc2)N=C(c2ccccc2)c2ccccc21)NC1CCCCC1	.	.	6	.	.	.	.
Cc1ccc(/C=C2\C(=O)NC(=S)N(c3ccccc3F)C2=O)s1	1	-4	35*	4	16	16	8.2*
CCN1C(=O)C(=C/C=C/c2ccco2)C(=O)N(CC)C1=S	6	55*	56*	-6	22	49*	17*
COC(=O)C1C(O)C(C)C(O)C(C)/C=C\C=C(/C)C(=O)Nc2c(C)c(OC(C)=O)c3c(c2O)C(=O)C(C)=C2OCOC(=C23)/C(C)=C/C(C)(O)C(O)C(C)C1O (stereo not given)	2	-7	47*	0	6	24	6.5*
COc1ccc(-n2c(/C=C/c3ccc(O)cc3)nc3ccccc3c2=O)cc1	3	-2	1	-2	8	.	.
N#CC1c2ccccc2-n2nncc2CN1C(=O)c1cccnc1 (stereo not given)	.	.	2	.	.	.	.
O=P(NS(=O)(=O)c1ccc(Cl)cc1)(Oc1ccccc1)Oc1ccccc1	-1	2	62*	0	0	59*	19*
CN(C)[C@@H]1C(=O)C(C(N)=O)=C(O)[C@@]2(O)C(=O)C3=C(O)c4c(O)cccc4[C@@](C)(O)[C@H]3[C@H](O)[C@@H]12	66*	65*	70*	34	38*!	67*	34*
CN1c2ccc(Br)cc2[C@H]2NCC[C@H]2[C@H]1CO	.	.	5	.	.	.	.
O=C(CN1C(=O)[C@@H](Cc2c[nH]c3ccccc23)N=C(c2ccccc2)c2ccccc21)NC1CCCCC1	.	.	9	.	.	.	.
CC(C)N1C(=O)/C(=C/C=C/c2ccco2)C(=O)N(Cc2ccco2)C1=O	5	70*	45*	2	17	22	11*
O=C1NC(=S)N(c2ccccc2)C(=O)/C1=C/c1ccco1	7	93*	89*	40	5	90*	63*
CN1C2(C)c3ccccc3C1(c1ccccc1)c1ccccc12	.	.	1	.	.	.	.
CCN(CC)c1ccc(/C=C2/C(=O)NC(=O)N(Cc3ccco3)C2=O)cc1	1	5	30	1	10	.	.
NCCc1cc(O)c(O)cc1O	79*	-9	61*	-2	65*	28	14*
Oc1ccc(/C=N/NP(=S)(c2ccccc2)c2ccccc2)c(O)c1O	12	0	37*	0	13	56*	28*
N=c1c2c(-c3ccccc3)c(-c3ccccc3)n(Cc3ccccc3)c2ncn1C1CCC(O)CC1 (stereo not given)	.	.	5	.	.	.	.
CN1OC[C@@H]2CN3C4(C[C@@H]21)c1ccccc1C3(c1ccccc1)c1ccccc14	.	.	2	.	.	.	.
